Measurements reported in ChEMBL document CHEMBL1649416, “Structure-based design of potent and selective 2-(quinazolin-2-yl)phenol inhibitors of checkpoint kinase 2” (J Med Chem, 2011).

Test: Metabolic stability in mouse microsomes assessed as decrease in parent compound level after 30 mins by LC/MS
Assay type: ADME, Microsome
Settings: read-out: Activity
How it was run: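 Compounds were incubated with mouse liver microsomes supplemented with UDP-glucuronosyltransferase, covering primary and secondary metabolism. Turnover was expressed as % of parent metabolized at 30 min.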

Q: With `COc1cc2nc(-c3cc(F)ccc3O)nc(N[C@@H]3CNC[C@H]3C(C)(C)O)c2cc1OC` as the compound, how does the metabolised at 0.5 h read?
A: 23%

Q: For `COCCOc1ccc2c(N[C@H]3CCNC3)nc(-c3cc(F)ccc3O)nc2c1`, which metabolised at 0.5 h is on record?
A: 25%

Q: With `Oc1ccc(F)cc1-c1nc(N[C@H]2CCNC2)c2ccccc2n1` as the compound, how does the metabolised at 0.5 h read?
A: 27%

Q: For `CC(C)(O)[C@@H]1CNC[C@H]1Nc1nc(-c2cc(-c3cc[nH]n3)ccc2O)nc2ccccc12`, which metabolised at 0.5 h is on record?
A: 22%

Q: Which metabolised at 0.5 h does the source give for `Oc1ccc(-c2cc[nH]n2)cc1-c1nc(N[C@H]2CCNC2)c2ccccc2n1` here?
A: 27%

Q: Which metabolised at 0.5 h does the source give for `Oc1ccccc1-c1nc(N[C@H]2CCNC2)c2ccccc2n1` here?
A: 25%
